Test results: ChEMBL document CHEMBL3244344, “Nucleoside conjugates as potential antitumor agents. 2. Synthesis and biological activity of 1-(beta-D-arabinofuranosyl)cytosine conjugates of prednisolone and prednisone” (J Med Chem, 1979)

Legend:
L1210 [1] = experiment: Antitumor activity against mouse L1210 cells allografted in C3D2F1/J mouse assessed as increase in life span at 75 mg/kg, ip qd administered for 5 days relative to control; assay type: functional; details: 120 h, route intraperitoneal
[2] = Drug degradation in baboon plasma at 5 umol at 37 degC after 24 hrs by UV analysis; assay type: ADME, cell-free; details: papio anubis, read-out: Drug degradation
Summary of the method: (§1)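 5 μmol conjugate in 0.5 mL fresh baboon plasma, incubated at 37 °C for 24 h. Intact conjugate and products were separated by paper chromatography with authentic markers.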

L1210 [3] = experiment: Antitumor activity against mouse L1210 cells allografted in C3D2F1/J mouse assessed as increase in life span at 50 mg/kg, ip qd administered for 5 days relative to control; assay type: functional; details: 120 h, route intraperitoneal
[4] = Drug degradation assessed as compound hydrolysis at 5 umol at pH 4.8 at 25 degC after 24 hrs by UV analysis in presence of wheat germ acid phosphatase; assay type: physicochemical; details: read-out: Drug degradation
Summary of the method: (§2)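 5 μmol conjugate in NaOAc buffer (pH 4.8) with 3 mg crude wheat germ acid phosphatase, 0.5 mL total, held at 25 °C for 24 h. Products were separated by paper chromatography against authentic markers.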

[5] = Hydrolytic stability of the compound at 5 umol at pH 8 at 25 degC after 24 hrs by UV analysis in presence of bacterial alkaline phosphatase; assay type: physicochemical; details: isolated protein, pH 8, 24 h
Summary of the method: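 5 μmol conjugate in Tris-HCl (pH 8.0) with bacterial alkaline phosphatase suspension, 0.5 mL total, incubated at 25 °C for 24 h. Paper chromatography against authentic markers.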

L1210 [6] = experiment: Antitumor activity against mouse L1210 cells allografted in C3D2F1/J mouse assessed as median survival time at 25 mg/kg, ip qd administered for 5 days (reference value: 9 days); assay type: functional; details: route intraperitoneal
Mus musculus [7] = experiment: Toxicity in C3D2F1/J mouse allografted with mouse L1210 cells assessed as body weight change at 25 mg/kg, ip qd administered for 5 days measured on day 8 (reference value: 1.81 +/- 0.79 g); assay type: organism-based; design: dose 25 mg/kg, route intraperitoneal; details: in vivo, 120 h
[8] = Drug degradation assessed as steroid formation at 5 umol at pH 9 after 24 hrs by UV analysis in presence of Crotalus adamanteus 5'-nucleotidase; assay type: physicochemical; details: buffer, pH 9, 24 h
Summary of the method: (§3)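 Crude Crotalus adamanteus venom: 5 μmol conjugate in Tris-HCl buffer (pH 8.8) with 2.5 mg venom, 0.5 mL total, incubated 37 °C for 24 h. Products were resolved by paper chromatography alongside authentic markers.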

L1210 [9] = experiment: Antitumor activity against mouse L1210 cells allografted in C3D2F1/J mouse assessed as median survival time at 75 mg/kg, ip qd administered for 5 days (reference value: 9 days); assay type: functional; details: route intraperitoneal
[10] = Drug degradation assessed as ara-C formation at 5 umol at pH 9 after 24 hrs by UV analysis in presence of Crotalus adamanteus 5'-nucleotidase; assay type: physicochemical; details: buffer, pH 9, 24 h; summary of the method: as §3
Mus musculus [11] = experiment: Toxicity in C3D2F1/J mouse allografted with mouse L1210 cells assessed as body weight change at 100 mg/kg, ip qd administered for 5 days measured on day 8 (reference value: 1.81 +/- 0.79 g); assay type: organism-based; design: dose 100 mg/kg, route intraperitoneal; details: in vivo, 120 h
L1210 [12] = experiment: Antitumor activity against mouse L1210 cells allografted in C3D2F1/J mouse assessed as increase in life span at 100 mg/kg, ip qd administered for 5 days relative to control; assay type: functional; details: 120 h, route intraperitoneal
[13] = Metabolic stability in baboon plasma assessed as remaining compound level at 5 umol at 37 degC after 24 hrs by UV analysis; assay type: ADME, cell-free; details: papio anubis, read-out: Stability; summary of the method: as §1
L1210 [14] = experiment: Antitumor activity against mouse L1210 cells allografted in C3D2F1/J mouse assessed as increase in life span at 25 mg/kg, ip qd administered for 5 days relative to control; assay type: functional; details: 120 h, route intraperitoneal
L1210 [15] = experiment: Cytotoxicity against mouse L1210 cells assessed as growth inhibition measured at 72 hrs by trypan blue exclusion assay; assay type: functional; details: L1210, 72 h, read-out: ED50 (the source's name)
Summary of the method: (§4)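 L1210 mouse lymphoid leukemia cells seeded at 2–3 × 10⁵ cells/mL in RPMI 1640 + 10% fetal calf serum with compound (from Me2SO stock, final Me2SO 0.5%, compound 100 μM or lower). Viable cells counted by 0.05% Trypan blue exclusion in a hemocytometer at 24, 48, 72 h. Treated/untreated density ratio. ED50 at 72 h interpolated from response curves of three separate experiments.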

L1210 [16] = experiment: Antitumor activity against mouse L1210 cells allografted in C3D2F1/J mouse assessed as median survival time at 100 mg/kg, ip qd administered for 5 days (reference value: 9 days); assay type: functional; details: route intraperitoneal
Mus musculus [17] = experiment: Toxicity in C3D2F1/J mouse allografted with mouse L1210 cells assessed as body weight change at 50 mg/kg, ip qd administered for 5 days measured on day 8 (reference value: 1.81 +/- 0.79 g); assay type: organism-based; design: dose 50 mg/kg, route intraperitoneal; details: in vivo, 120 h
L1210 [18] = experiment: Antitumor activity against mouse L1210 cells allografted in C3D2F1/J mouse assessed as median survival time at 50 mg/kg, ip qd administered for 5 days (reference value: 9 days); assay type: functional; details: route intraperitoneal
Mus musculus [19] = experiment: Toxicity in C3D2F1/J mouse allografted with mouse L1210 cells assessed as body weight change at 75 mg/kg, ip qd administered for 5 days measured on day 8 (reference value: 1.81 +/- 0.79 g); assay type: organism-based; design: dose 75 mg/kg, route intraperitoneal; details: in vivo, 120 h
[20] = Hydrolytic stability of the compound assessed as remaining compound level at 5 umol at pH 4.8 at 25 degC after 24 hrs by UV analysis in presence of wheat germ acid phosphatase; assay type: physicochemical; details: read-out: Stability; summary of the method: as §2
L1210 [21] = experiment: Antitumor activity against mouse L1210 cells allografted in C3D2F1/J mouse assessed as median survival time at 24.2 mg/kg, ip qd administered for 5 days (reference value: 10 days); assay type: functional; details: route intraperitoneal
L1210 [22] = experiment: Antitumor activity against mouse L1210 cells allografted in C3D2F1/J mouse assessed as increase in life span at 24.2 mg/kg, ip qd administered for 5 days relative to control; assay type: functional; details: 120 h, route intraperitoneal
L1210 [23] = experiment: Cytotoxicity against mouse L1210 cells assessed as growth inhibition measured at 72 hrs in presence of 5 uM prednisolone by trypan blue exclusion assay; assay type: functional; details: L1210, 72 h, read-out: ED50 (the source's name); summary of the method: as §4
L1210 [24] = experiment: Cytotoxicity against mouse L1210 cells assessed as growth inhibition measured at 72 hrs in presence of 100 uM prednisolone by trypan blue exclusion assay; assay type: functional; details: L1210, 72 h, read-out: ED50 (the source's name); summary of the method: as §4
Mus musculus [25] = experiment: Toxicity in C3D2F1/J mouse allografted with mouse L1210 cells assessed as body weight change at 24.2 mg/kg, ip qd administered for 5 days measured on day 8 (reference value: 1.81 +/- 0.79 g); assay type: organism-based; design: dose 24.2 mg/kg, route intraperitoneal; details: in vivo, 120 h

Row | Compound | ILS at 75 mg/kg (L1210 [1]) | metabolised at 24 h, 5 umol [2] | ILS at 50 mg/kg (L1210 [3]) | metabolised at 24 h, 5 umol [4] | Stability [5] | MST (L1210 [6]) | Activity (Mus musculus [7]) | Drug degradation [8] | MST (L1210 [9]) | Drug degradation [10] | Activity (Mus musculus [11]) | ILS at 100 mg/kg (L1210 [12]) | remaining at 24 h, 5 umol [13] | ILS at 25 mg/kg (L1210 [14]) | EC50 (L1210 [15]) | MST (L1210 [16]) | Activity (Mus musculus [17]) | MST (L1210 [18]) | Activity (Mus musculus [19]) | remaining at 24 h, 5 umol [20] | further results
1 | C[C@]12C=CC(=O)C=C1CC[C@@H]1[C@@H]2[C@@H](O)C[C@@]2(C)[C@H]1CC[C@]2(O)C(=O)CO[P+]([O-])(O)OC[C@H]1O[C@@H](n2ccc(N)nc2=O)[C@@H](O)[C@@H]1O (some centres undefined) | 77.8% | 39% | 88.9% | 86% | Stable | 15.5 days | -0.07 g | 50% | 16 days | 50% | -1.5 g | 16.7% | 44% | 72.7% | 50 nM | 10.5 days | -0.28 g | 17 days | -0.71 g | 8% | –
2 | C[C@]12C=CC(=O)C=C1CC[C@@H]1[C@@H]2C(=O)C[C@@]2(C)[C@H]1CC[C@]2(O)C(=O)CO[P+]([O-])(O)OC[C@H]1O[C@@H](n2ccc(N)nc2=O)[C@@H](O)[C@@H]1O (some centres undefined) | 55.6% | 15% | 100% | 88% | Stable | 14.5 days | -0.14 g | 50% | 14 days | 50% | -1.5 g | 11.1% | 74% | 61.1% | 500 nM | 10 days | -0.3 g | 18 days | -0.75 g | 7% | –
3 | Nc1ccn([C@@H]2O[C@H](COP(=O)(O)O)[C@@H](O)[C@@H]2O)c(=O)n1 [CYTARABINE 5'-PHOSPHATE] | – | – | 0% | – | – | – | – | – | – | – | – | – | – | – | 50 nM | – | -4.32 g | 9 days | – | – | MST (L1210 [21]): 16.5 days; ILS at 24.2 mg/kg (L1210 [22]): 65%; EC50 (L1210 [23]): 10 nM; EC50 (L1210 [24]): 5 nM; Activity (Mus musculus [25]): -3.52 g
